Test: Inhibition of Vibrio cholerae alpha-carbonic anhydrase preincubated for 15 mins by stopped-flow CO2 hydration assay
Outline: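 Stopped-flow CO2 hydration assay, phenol red 0.2 mM read at 557 nm, 20 mM Hepes pH 7.4 with 20 mM NaBF4 for ionic strength. Initial rates followed 10–100 s, CO2 1.7–17 mM. Inhibitor (10 mM DMSO stock, buffer dilutions down to 0.01 nM) preincubated with enzyme 15 min at RT. Uncatalyzed rate subtracted; Ki by nonlinear least squares and Cheng–Prusoff, mean of ≥3 determinations.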

**Q.** With `COc1ccc2nc(SCC(=O)Nc3ccc(S(N)(=O)=O)cc3)n(Cc3ccccc3)c(=O)c2c1` as the molecule, how does the Ki read?
**A.** The Ki was greater than 10000 nM.

**Q.** For `NS(=O)(=O)c1ccc(NC(=O)CSc2nc3ccc([N+](=O)[O-])cc3c(=O)n2Cc2ccccc2)cc1`, which Ki is on record?
**A.** The Ki was greater than 10000 nM.

**Q.** Which Ki does the source give for `C=CCn1c(SCC(=O)Nc2ccc(S(N)(=O)=O)cc2)nc2ccc(C)cc2c1=O` here?
**A.** Its Ki is 6 nM.

**Q.** With `NS(=O)(=O)c1ccc(NC(=O)CSc2nc3ccc([N+](=O)[O-])cc3c(=S)n2Cc2ccccc2)cc1` as the molecule, how does the Ki read?
**A.** Its Ki is greater than 10000 nM.

**Q.** Which Ki does the source give for `Cc1ccc2nc(SCC(=O)Nc3ccc(S(N)(=O)=O)cc3)n(Cc3ccccc3)c(=O)c2c1` here?
**A.** The Ki was 2.7 nM.

**Q.** For `C=CCn1c(SCC(=O)Nc2ccc(S(N)(=O)=O)cc2)nc2ccc([N+](=O)[O-])cc2c1=O`, which Ki is on record?
**A.** The Ki was 6.6 nM.

**Q.** For `Cc1ccc2nc(SCC(=O)Nc3ccc(S(N)(=O)=O)cc3)n(Cc3ccccc3)c(=S)c2c1`, which Ki is on record?
**A.** Its Ki is 5.5 nM.

**Q.** For `Cc1cccc2nc(SCC(=O)Nc3ccc(S(N)(=O)=O)cc3)n(Cc3ccccc3)c(=S)c12`, which Ki is on record?
**A.** Its Ki is 7.7 nM.

**Q.** For `Cc1cccc2c(=S)n(Cc3ccccc3)c(SCC(=O)Nc3ccc(S(N)(=O)=O)cc3)nc12`, which Ki is on record?
**A.** The Ki was 8.7 nM.

**Q.** With `COc1cccc2c(=S)n(Cc3ccccc3)c(SCC(=O)Nc3ccc(S(N)(=O)=O)cc3)nc12` as the molecule, how does the Ki read?
**A.** The Ki was 7.9 nM.

**Q.** Which Ki does the source give for `Cc1cccc2c(=O)n(Cc3ccccc3)c(SCC(=O)Nc3ccc(S(N)(=O)=O)cc3)nc12` here?
**A.** The Ki was 8.5 nM.

**Q.** With `COc1cccc2c(=O)n(Cc3ccccc3)c(SCC(=O)Nc3ccc(S(N)(=O)=O)cc3)nc12` as the molecule, how does the Ki read?
**A.** Its Ki is greater than 10000 nM.
